# NR2E3 ag-1: agonists of human NR2E3 nuclear receptor. Q9Y5X4. CHO-S Gal4-NCOR/VP16-NR2E3 two-hybrid, luciferase. inhibition of corepressor binding, % at 3.98 µM. 360,000 compounds, 0.35% hits;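 active = inhibition above the mean of all tested compounds plus 3 SD, cut at about 70% in these data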;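 note: 0% = DMSO with NR2E3 transfected cells and 100% = cells lacking NR2E3 construct; higher means lower luciferase signal from less NR2E3 corepressor binding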
# Target sequence (Q9Y5X4 whole entry, looked up, the tested form may be a part): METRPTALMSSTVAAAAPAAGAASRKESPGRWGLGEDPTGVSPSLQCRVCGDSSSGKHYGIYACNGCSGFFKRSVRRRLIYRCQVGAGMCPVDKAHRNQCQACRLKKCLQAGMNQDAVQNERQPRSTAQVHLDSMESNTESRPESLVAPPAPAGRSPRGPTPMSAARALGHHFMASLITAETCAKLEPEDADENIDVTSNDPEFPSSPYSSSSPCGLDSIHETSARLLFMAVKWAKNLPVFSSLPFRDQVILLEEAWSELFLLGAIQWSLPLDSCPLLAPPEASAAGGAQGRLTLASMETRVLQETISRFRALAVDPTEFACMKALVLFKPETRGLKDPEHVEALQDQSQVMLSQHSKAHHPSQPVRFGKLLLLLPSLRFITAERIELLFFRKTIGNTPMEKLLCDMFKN
# NR2E3 ag-2: activates human photoreceptor nuclear receptor NR2E3 | Q9Y5X4 | inhibition of corepressor binding, % at 4.78 µM | GST-NR2E3/biotin-RetCOR TR-FRET, 1536-well | 320,000 compounds, 0.12% hits;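 active = percent inhibition above the cutoff of mean plus 3 SD of all tested compounds, set per screening campaign, cut at about 20% in these data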;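 note: 0% = DMSO wells and 100% = biotin wells as full block of FRET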
#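 Test system: GST-NR2E3 and biotin-RetCOR proteins | Quantity: 1.35 nM GST-tagged NR2E3 final | Medium: Tris pH 7.5 | Also added: 7 nM biotin-RetCOR | Dosing: Compound at 4.8 µM, single dose | Timing: 5 h at 4 °C | Detection: Time-resolved FRET | Read-out basis: Percent inhibition | Benchmarks: Biotin wells as high control, 0.6% DMSO wells as low control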
# Myeloid diff 2: compounds promoting myeloid differentiation; ER-HoxA9 myeloid progenitors, lysozyme-GFP differentiation, flow cytometry; calls only at 10 µM; 360,000 compounds, 1% hits;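 active = normalized GFP-positive differentiation at or above the plate's own cutoff, the solvent-only control mean plus 3 SD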;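 note: cells exposed to compound for four days before flow analysis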
# T cell HTS: modulates CD8 T cell binding to vesicles. 2C CD8+ T cell-vesicle binding, flow cytometry; active compounds read low. response (vesicle binding), % at 7 µM. 330,000 compounds, 0.068% hits;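 active = response, share of CD8 T cells binding vesicles, and their 90th percentile fluorescence all below set limits, cut at about 80% in these data, passing the limit was not always enough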;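 note: values below 100% mean blocked vesicle binding to the CD8+ T cells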
#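 incubation = binding step 1.5 h, 37 °C, antibody labelling 20 min, ice | test system = 2C mouse CD8+ T cells | read-out basis = percent CD8+ FL2 mean versus row control | controls = Peptide-free naked vesicles (low) and QL9 vesicles with 0.7% DMSO vehicle (high) | detection = flow cytometry of vesicle-bound cells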
# FXN GAA850 act: activators of GAA850 frataxin (FXN) promoter | HEK293 lucGAA850 FXN promoter luciferase reporter, 24 h; percent of 10 µM SAHA response | activation, % at 6 µM | 360,000 compounds, 0.56% hits | AID 540364;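 active = activation above the average of all compounds screened plus 3 SD, cutoff fixed separately per campaign, cut at about 7.5% in these data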;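 note: 0% = DMSO wells and 100% = 10 µM SAHA wells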
# Myeloid diff: myeloid differentiation induction | AID 651706 | 2,300 compounds, 2% hits | ER-HoxA9 myeloid progenitors, GFP/Mac1 double-positive flow | shares compounds with Myeloid diff 2 | calls only;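 active = share of green or green-and-red cells above 9 and 9% in run 1 or 4 and 3% in run 2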
# GFP autofluor: counter-screen for myeloid differentiation promoters: compound fluorescence; shares compounds with Myeloid diff 2; ER-HoxA9 myeloid progenitors, no estrogen, GFP autofluorescence flow cytometry; vehicle wells 0%, positive control 100%; fluorescence response, % (test concentration not listed); 2,300 compounds, 7.4% hits; AID 651707;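 active = over 5% cells positive for green fluorescent reporter, or over 2% positive for both it and APC stain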;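 note: range taken on the double positive population between DMSO and positive control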
# * = called active by the depositor; i = inactive; nt = no result given; + = active, no number. Hits are enriched below; roughly 2% of the tested compounds scored in any of these assays.
SMILES,NR2E3 ag-1,NR2E3 ag-2,Myeloid diff 2,T cell HTS,FXN GAA850 act,Myeloid diff,GFP autofluor
CCN1CCc2c(sc(NC(=O)c3ccc(S(=O)(=O)N(C)CC4CCCO4)cc3)c2C(N)=O)C1 (configuration not stated),-4,1,i,450,1,nt,nt
O=C(Nc1cccc2ccccc12)C1CCN(C(=O)Cc2ccccc2)CC1,-15,-6,nt,116,-4,i,0
C/C(=N/NC(=O)c1cnccn1)c1ccncc1,-23,2,i,161,1,nt,nt
Cc1cc(O)c(Sc2ncn[nH]2)cc1NS(=O)(=O)c1ccc(Cl)cc1,14,2,i,173,-2,nt,nt
COc1c(Cl)c(=O)oc2ccc(Cl)cc12,-3,nt,i,nt,-1,nt,nt
CCN(CC)c1ccc2cc(S(=O)(=O)c3ccc(Cl)cc3)c(=O)oc2c1,-10,3,i,281,-2,i,1
C(=N\N(c1ccccc1)c1ccccc1)/c1ccc(N2CCOCC2)s1,-8,-3,+,264,2,i,0
O=C(CC(O)(CC(=O)OCc1ccccc1)C(=O)OCc1ccccc1)OCc1ccccc1,14,nt,i,nt,-2,nt,nt
c1ccc2cc(C3OCC4(CCCC4)CO3)ccc2c1,-53,nt,i,nt,5,nt,nt
Cc1nc2ccccc2n1CC(O)COCC1CC=CCC1 (configuration not stated),42,1,+,242,-1,i,0
Cc1[nH]c2ccccc2c1C(=O)COC(=O)c1ccc([N+](=O)[O-])s1,9,2,i,499,0,i,1
O=C(NCc1ccccc1)C(c1ccc(C(F)(F)F)cc1)N1CCN(CCN2CCOCC2)CC1 (configuration not stated),nt,nt,i,nt,nt,i,0
O=S(=O)(NCc1ccco1)c1ccc2c(c1)Cc1ccccc1-2,-21,3,i,424,-1,i,0
Nc1ccc(NC(=O)c2ccccc2)c2c1C(=O)c1ccccc1C2=O,12,2,i,233,-2,i,0
c1ccc(Nc2ncnc3sc4c(c23)CCC4)cc1,10,2,i,249,2,nt,nt
Cc1c(N/N=C(\C#N)C(=O)c2ccccc2)c(=O)n(-c2ccccc2)n1C,42,nt,i,nt,-2,i,6.9*
Cc1ccnc(NC(=O)c2ccc([N+](=O)[O-])o2)c1,5,5,+,467,2,i,1
O=S(=O)(c1cccc(C(F)(F)F)c1)c1ccc(O)cn1,6,-8,i,306,1,nt,nt
O=C(N/N=C/c1ccccn1)c1ccc(N/N=C/c2ccccn2)cc1,6,3,i,462,0,nt,nt
CC(=O)c1cc2c(cc1NC(=O)CN1CCOCC1)OCO2,0,-6,+,0,1,i,0
CCN(c1ccccc1)S(=O)(=O)c1ccc(OC)c(NC(=O)c2cc(Cl)ccn2)c1,8,nt,i,nt,-1,nt,nt
O=C(Nc1ccc(OC(F)(F)F)cc1)c1[nH]ncc1[N+](=O)[O-],-26,0,i,533,1,nt,nt
CC(C)C[C@@H](CN1CCC[C@@H]1CN1C(=S)NC[C@@H]1Cc1ccc(O)cc1)N1C[C@H](Cc2ccc(O)cc2)N(CC2CCCCCC2)C1=S,24,nt,i,nt,nt,nt,nt
COc1cc2c(cc1OC)C1(Nc3c-2c(-c2ccccc2)nn3-c2ccccc2)C(=O)Nc2ccccc21 (configuration not stated),-36,4,i,289,7,nt,nt
CCOc1ccc(CCNC(=O)COn2nnc3ccc(S(=O)(=O)N4CCOCC4)cc32)cc1OCC,21,3,i,604,0,nt,nt
SMILES,NR2E3 ag-1,NR2E3 ag-2,Myeloid diff 2,T cell HTS,FXN GAA850 act,Myeloid diff,GFP autofluor
CC1CCCC(C)N1C(=O)Cn1c(SCC(=O)Nc2ccc3c(c2)OCO3)nc2ccccc21 (configuration not stated),-13,1,i,181,-3,nt,nt
COc1ccc(Cn2c(=N)c(C(=O)NCC3CCCO3)cc3c(=O)n4ccccc4nc32)cc1 (configuration not stated),6,2,i,132,1,i,0
Cc1ccc(CC(=O)Nc2ccc(S(=O)(=O)Nc3nccc(C)n3)cc2)cc1,25,-1,i,164,-1,i,1
CN1C(=S)N(c2cccnc2)C(=O)/C1=C\c1ccc(N(C)C)cc1,-8,nt,+,nt,4,i,3
CCN(CC)Cc1c(O)ccc2occ(C(=O)c3ccc(OC)cc3)c12,-13,0,i,160,1,nt,nt
COc1cc(/C=N/NC(=O)c2nonc2C)ccc1O,-7,1,i,405,1,nt,nt
O=C(COc1ccccc1Cl)NCCCNC(=O)c1cnccn1,-9,0,i,375,0,nt,nt
O=C(COc1ccccc1)Nc1nc2cc3c(cc2s1)OCO3,-46,1,i,677,0,nt,nt
COCCN1C(=O)CSCC1(C)C(=O)Nc1c(C)cccc1C (configuration not stated),nt,nt,i,nt,nt,nt,nt
CC(=O)Nc1cc(-c2cccc(NS(C)(=O)=O)c2)cn2c(-c3cccc(C(F)(F)F)c3)cnc12,-6,nt,i,nt,1,nt,nt
Cc1cccc(N(C(=O)CNC(=O)c2cccs2)C(C(=O)NC2CCCC2)c2cccnc2)c1 (configuration not stated),-13,0,i,401,3,i,0
OCC[C@H]1C[C@H](O)[C@@H](O)[C@@]2(OCCCc3ccccc32)O1,-8,2,+,405,-2,i,0
COc1ccc([C@@H]2[C@@H]3C(=O)N(C(C)(C)C)C(=O)[C@@H]3[C@]3(C)C(=O)N(c4cccc(F)c4)C(=O)N23)cc1,-2,-2,i,557,2,nt,nt
CCOc1ccc(CCNC(=O)Cn2nc(C)c3c(C)n(-c4ccccc4)nc3c2=O)cc1OCC,6,0,i,305,0,nt,nt
Cn1c(-c2ccccc2)cccc1=O,-1,3,i,107,-2,nt,nt
Cc1cc(Cl)ccc1OCC(=O)Nc1cccc(S(=O)(=O)NC2=NCCCCC2)c1,-12,-1,+,308,-1,i,1
CC1CCCC1/C(=N/O)c1ccccc1 (configuration not stated),-38,0,i,73,2,nt,nt
COc1ccc(N2CCN(C(=O)CSc3nnc(CNc4ccccc4)o3)CC2)cc1,-8,4,i,248,-1,i,1
CC(C)(C)NS(=O)(=O)c1ccc(CCC(=O)Nc2ccc3c(c2)OCO3)cc1,16,2,+,220,1,i,1

# Assay outcomes (PubChem)
